# Reference: ChEMBL document CHEMBL4390684, “The synthesis of 4,6-diaryl-2-pyridones and their bioactivation in CYP1 expressing breast cancer cells” (Bioorg Med Chem Lett, 2019)
# Experiments:
# MCF7 [1] = assay: Antiproliferative activity against ER positive human MCF7 cells expressing low level of CYP assessed as reduction in cell viability measured after 96 hrs by MTT assay; format: functional, cell-based; conditions: MCF7, 96 h
# Method in brief: (§1)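 Antiproliferative IC50 values were determined in MCF-7, MDA-MB-468, TCDD-treated MCF-7 (high CYP1A1 expression) and non-tumour MCF-10A breast cells. Each value is the mean of two independent experiments run in quadruplicate.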
# MCF7 [2] = assay: Antiproliferative activity against […]-induced ER positive human MCF7 cells expressing CYP1A1 assessed as reduction in cell viability after 96 hrs by MTT assay; format: functional, cell-based; conditions: MCF7, 96 h; method in brief: as §1
# MCF7 [3] = assay: Activation factor, ratio of antiproliferative IC50 of ER positive human MCF7 cells expressing low level of CYP to antiproliferative IC50 of […]-induced ER positive human MCF7 cells expressing CYP1A1; format: functional
# [4] = Selectivity index, ratio of IC50 for human MCF10A cells to IC50 for human MDA-MB-468 cells expressing CYP1A1 and CYP1B1; format: toxicity; conditions: read-out: Ratio IC50
# MDA-MB-468 = assay: Antiproliferative activity against ER negative human MDA-MB-468 cells expressing CYP1A1 and CYP1B1 assessed as reduction in cell viability measured after 96 hrs by MTT assay; format: functional, cell-based; conditions: MDA-MB-468, 96 h; method in brief: as §1
# MCF-10A = assay: Cytotoxicity against human MCF10A cells assessed as reduction in cell viability after 96 hrs by MTT assay; format: cell-based; method in brief: as §1
# Cytochrome P450 1A1 = molecular target: T1, Cytochrome P450 1A1 (Homo sapiens, UniProt P04798); assay: Drug metabolism in supersomes expressing human CYP1A1 and coexpressing NADPH reductase assessed as CYP1A1-mediated drug metabolism by measuring retention time at 10 uM in the presence of NADPH measured at 5 mins interval for 25 mins by reverse phase HPLC method; format: ADME; conditions: recombinant enzyme
# T1 sequence (P04798 whole entry): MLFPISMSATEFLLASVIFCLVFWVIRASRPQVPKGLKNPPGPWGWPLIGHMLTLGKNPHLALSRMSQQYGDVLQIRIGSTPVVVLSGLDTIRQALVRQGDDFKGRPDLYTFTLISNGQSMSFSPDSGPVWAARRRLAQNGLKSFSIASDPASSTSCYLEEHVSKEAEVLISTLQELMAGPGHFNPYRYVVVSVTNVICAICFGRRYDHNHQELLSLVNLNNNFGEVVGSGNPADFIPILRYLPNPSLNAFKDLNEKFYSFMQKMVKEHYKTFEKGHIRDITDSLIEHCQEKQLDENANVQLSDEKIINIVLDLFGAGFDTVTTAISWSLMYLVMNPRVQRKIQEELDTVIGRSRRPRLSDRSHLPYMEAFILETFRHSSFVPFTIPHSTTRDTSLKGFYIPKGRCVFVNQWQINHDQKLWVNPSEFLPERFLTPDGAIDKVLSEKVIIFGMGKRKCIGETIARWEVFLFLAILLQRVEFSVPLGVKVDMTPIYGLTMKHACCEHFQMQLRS
# Method in brief: (§2)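 Substrate was incubated with insect-cell Supersomes expressing human CYP1A1 or CYP1B1 plus NADPH reductase, at 20 pmol/mL CYP. Controls used non-CYP Supersomes, or omitted the compound, NADPH or active enzyme. Duplicate samples were taken every 5 min and quenched with ice-cold acetonitrile. After centrifugation, the supernatant was analysed by reverse-phase HPLC for parent depletion (half-life) and metabolite peaks.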
# Cytochrome P450 1B1 = molecular target: T2, Cytochrome P450 1B1 (Homo sapiens, UniProt Q16678); assay: Drug metabolism in supersomes expressing human CYP1B1 and coexpressing NADPH reductase assessed as CYP1B1-mediated drug metabolism by measuring retention time at 10 uM in the presence of NADPH measured at 5 mins interval for 25 mins by reverse phase HPLC method; format: ADME; conditions: recombinant enzyme; method in brief: as §2
# T2 sequence (Q16678 whole entry): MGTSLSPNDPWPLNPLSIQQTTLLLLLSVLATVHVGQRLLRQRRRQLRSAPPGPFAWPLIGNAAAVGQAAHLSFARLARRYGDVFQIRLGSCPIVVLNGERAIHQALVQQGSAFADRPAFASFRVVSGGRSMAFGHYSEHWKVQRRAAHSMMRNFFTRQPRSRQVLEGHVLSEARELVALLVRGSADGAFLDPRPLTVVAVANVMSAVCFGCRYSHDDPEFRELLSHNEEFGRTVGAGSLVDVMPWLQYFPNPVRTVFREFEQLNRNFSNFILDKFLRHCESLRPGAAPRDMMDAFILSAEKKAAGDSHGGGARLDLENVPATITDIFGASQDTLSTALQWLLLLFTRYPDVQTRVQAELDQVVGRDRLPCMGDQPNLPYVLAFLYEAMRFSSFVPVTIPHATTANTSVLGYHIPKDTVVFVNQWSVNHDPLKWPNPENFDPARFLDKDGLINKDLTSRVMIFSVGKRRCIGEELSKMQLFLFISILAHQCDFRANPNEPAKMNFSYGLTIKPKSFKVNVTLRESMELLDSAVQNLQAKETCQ
Compound,IC50 (MCF7 [1]) [nM],IC50 (MCF7 [2]) [nM],Ratio IC50 (MCF7 [3]),selectivity ratio [4],IC50 (MDA-MB-468) [nM],IC50 (MCF-10A) [nM],Retention_time (Cytochrome P450 1A1) [min],Retention_time (Cytochrome P450 1B1) [min]
COc1cc(-c2cc(-c3ccc4c(c3)OCO4)cc(=O)[nH]2)cc(OC)c1OC,> 100000,200,>500,> 2,50000,> 100000,–,–
COc1cc(OC)cc(-c2cc(-c3ccc4c(c3)OCO4)cc(=O)[nH]2)c1,400,200,2,2,350,700,–,–
COc1ccc(-c2cc(-c3ccc(OC)cc3OC)[nH]c(=O)c2)c(OC)c1,9000,4500,2,1,5000,5000,–,–
COc1ccc(-c2cc(-c3ccc(O)c(O)c3)cc(=O)[nH]2)c(OC)c1,1500,700,2.1,3,500,1500,10.48,10.48
COc1ccc(-c2cc(-c3ccc4c(c3)OCO4)cc(=O)[nH]2)cc1OC,> 100000,> 100000,–,> 244,410,> 100000,–,–
COc1ccc(-c2cc(-c3ccc4c(c3)OCO4)[nH]c(=O)c2)c(OC)c1,18000,1000,18,13,6000,80000,–,–
COc1ccc(-c2cc(-c3ccc(OC)cc3OC)[nH]c(=O)c2)cc1,500,200,2.5,20,80,1600,–,–
COc1ccc(OC)c(-c2cc(-c3ccc4c(c3)OCO4)cc(=O)[nH]2)c1,2000,20,100,250,20,5000,–,–
O=c1cc(-c2ccc3c(c2)OCO3)cc(-c2ccc(Cl)cc2Cl)[nH]1,85000,70000,1.2,> 1.7,60000,> 100000,–,–
